Assay results published in ChEMBL document CHEMBL4017500 (J Med Chem, 2017).
Each block holds one molecule with its values, some of them ahead of it. Calls of active or inactive are those of the source. No cut-off for these calls is given here.

What was measured:
[1] = Inhibition of bacterial MBP-fused NDM1 expressed in Escherichia coli BL21(DE3) ausing chromacef as substrate preincubated for 20 mins followed by substrate addition measured after 0.3 mins; design: species or system Bacteria
In short: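 Preincubated 20 min, then 3 μM substrate (~3×KM) added. A442 followed ~0.3 min at 25 °C. Activity scaled to uninhibited (100%) and no-enzyme (0%) controls, fitted to a Hill-type equation.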

[2] = Inhibition of bacterial MBP-fused NDM1 expressed in Escherichia coli BL21(DE3) ausing fluorocillin as substrate preincubated for 20 mins followed by substrate addition measured at 1 sec time interval for 25 mins by fluorescence assay; design: species or system Bacteria
In short: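 NDM-1 pre-incubated 20 min with inhibitor (final 100 μM to 1 nM) in 50 mM HEPES pH 7.0 with 2 mM CHAPS. Reaction started with fluorocillin (final 87 nM, below KM), NDM-1 final 25 pM. Fluorescence read at λex/em 495/525 nm, 10 reads over ~25 min.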

[3] = Inhibition of bacterial NDM1; design: species or system Bacteria
In short: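 Chromogenic NDM-1 assay: enzyme (3 nM) pre-incubated 20 min with ~20 inhibitor concentrations in 50 mM HEPES, 1% DMSO, pH 7.0. Chromacef substrate 3 μM (~3×KM). Absorbance at 442 nm followed ~0.3 min at 25 °C.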

Bacteria [4] = test: Binding affinity to bacterial CoCoNDM-1 expressed in Escherichia coli BL21(DE3) assessed as CoCoNDM-1-compound ternary complex formation at 1 equiv by 1H […] spectroscopic method
[5] = Fluorescence quenching activity assessed as reduction in tryptophan fluorescence up to 32 uM after 30 mins by luminescence spectrometric method
In short: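 NDM-1 (2 μM final) in 50 mM HEPES pH 7.5 with compound at 4–32 μM for 30 min. Excitation 280 nm, emission scanned 300–400 nm, intensity taken at 348 nm. Scaled with buffer as 0% and inhibitor-free enzyme as 100%. Free L-tryptophan (2 μM) run as control.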

Bacteria [6] = test: Binding affinity to bacterial NDM-1 expressed in Escherichia coli BL21(DE3) assessed as Zn2+ stripping up to 128 uM after 30 mins by equilibrium dialysis method
In short: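 NDM-1 (8 μM final) in 50 mM HEPES pH 7.5 mixed with compound at 0–128 μM for 30 min. Then dialyzed 4 h against metal-free 50 mM HEPES pH 7.5. Residual Zn(II) measured by ICP-AES at 213.856 nm.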

Bacteria [7] = test: Binding affinity to bacterial CoCoNDM-1 expressed in Escherichia coli BL21(DE3) assessed as CoCoNDM-1-compound ternary complex formation at 1 to 2 equiv after 30 mins by UV-Visible spectroscopic method
In short: (§1)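 Apo-NDM-1 at 300 μM in 50 mM HEPES, 150 mM NaCl, pH 6.8, loaded with 2 molar equiv CoCl2. […] Absorbance read 300–700 nm at 25 °C as difference spectra against buffer blank, normalized at 700 nm.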

Bacteria [8] = test: Binding affinity to bacterial NDM-1 expressed in Escherichia coli BL21(DE3) assessed as increase in intrinsic tryptophan fluorescence up to 32 uM after 30 mins by luminescence spectrometric method relative to control
In short: (§2)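 NDM-1 at 2 μM final in 50 mM HEPES pH 7.5 mixed with compound at 4–32 μM, incubated 30 min. Emission scanned 300–400 nm with excitation at 280 nm. Relative tryptophan fluorescence read at 348 nm, with buffer set to 0% and inhibitor-free NDM-1 to 100%. Control run with 2 μM L-tryptophan in place of enzyme.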

Bacteria [9] = test: Binding affinity to bacterial CoCoNDM-1 expressed in Escherichia coli BL21(DE3) assessed as CoCoNDM-1-compound ternary complex formation at 3 to 5 equiv by 1H NMR spectroscopic method
In short: (§3)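 Apo-NDM-1 concentrated to ~1 mM and loaded with 2 equiv CoCl2. Samples in 50 mM HEPES, 150 mM NaCl, 10% D2O, pH 6.8. Compounds from 50–100 mM DMSO stocks titrated in ~5 μL aliquots. 1H spectra recorded at 292 K, 300.16 MHz.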

Bacteria [10] = test: Inhibition of bacterial MBP-fused NDM1 expressed in Escherichia coli BL21(DE3) at 50 uM using chromacef as substrate preincubated for 10 mins followed by substrate addition measured after 20 mins by HTS assay relative to control
In short: (§4)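 Colorimetric chromacef screen, final 50 mM HEPES, 2 mM CHAPS, pH 7.0. Substrate added at 3 μM (NDM-1, ~3×KM), 7.2 μM (IMP-1) or 16 μM (VIM-2). […] Percent inhibition calculated.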

[11] = target: Beta-lactamase VIM-2 (Pseudomonas aeruginosa) (UniProt Q9K2N0); test: Inhibition of Pseudomonas aeruginosa VIM2 expressed in Escherichia coli BL21(DE3) at 50 uM using chromacef as substrate preincubated for 10 mins followed by substrate addition measured after 20 mins by HTS assay relative to control; in short: as §4
[12] = target: Metallo-beta-lactamase type 2 (Serratia marcescens) (UniProt P52699); test: Inhibition of Serratia marcescens IMP1 expressed in Escherichia coli BL21(DE3) at 50 uM using chromacef as substrate preincubated for 10 mins followed by substrate addition measured after 20 mins by HTS assay relative to control; in short: as §4
Bacteria [13] = test: Binding affinity to bacterial CoCoNDM-1 expressed in Escherichia coli BL21(DE3) assessed as metal stripping at 1 to 2 equiv after 30 mins by UV-Visible spectroscopic method; in short: as §1
[14] = Metal chelating activity assessed as Co2+-compound complex formation at 1 equiv by 1H NMR spectroscopic method; assay type: functional
In short: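 Apo-NDM-1 concentrated to ~1 mM and given 2 equivalents of CoCl2, in 50 mM HEPES, 150 mM NaCl, 10% D2O, pH 6.8. Compounds, from DMSO stocks of 50–100 mM, titrated in. 1H NMR spectra recorded at 292 K at 300.16 MHz.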

Bacteria [15] = test: Inhibition of bacterial MBP-fused NDM1 expressed in Escherichia coli BL21(DE3) ausing fluorocillin as substrate preincubated for 20 mins followed by substrate addition measured at 1 sec time interval for 25 mins in presence of ZnSO4 by fluorescence assay
Beta-lactamase VIM-2 = Beta-lactamase VIM-2 (Pseudomonas aeruginosa, UniProt Q9K2N0); test: Inhibition of Pseudomonas aeruginosa VIM2 expressed in Escherichia coli BL21(DE3) using fluorocillin as substrate preincubated for 10 mins followed by substrate addition measured after 20 mins by HTS assay
Bacteria [16] = test: Binding affinity to bacterial NDM-1 expressed in Escherichia coli BL21(DE3) assessed as intrinsic tryptophan fluorescence quenching up to 32 uM after 30 mins by luminescence spectrometric method relative to control; in short: as §2
Bacteria [17] = test: Binding affinity to bacterial CoCoNDM-1 expressed in Escherichia coli BL21(DE3) assessed as metal stripping at 1 to 2 equiv by 1H NMR spectroscopic method; in short: as §3

Chain of Metallo-beta-lactamase type 2 (Serratia marcescens) (P52699 19-246 limits assumed): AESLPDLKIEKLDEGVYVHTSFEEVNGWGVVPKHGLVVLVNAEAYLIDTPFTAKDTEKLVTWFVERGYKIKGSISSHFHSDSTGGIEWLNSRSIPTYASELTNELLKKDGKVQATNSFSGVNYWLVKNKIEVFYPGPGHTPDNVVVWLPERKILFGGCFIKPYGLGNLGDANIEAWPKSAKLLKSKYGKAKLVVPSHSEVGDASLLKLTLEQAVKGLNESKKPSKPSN

IC50 [1]: > 50000 nM
SMILES: O=C(O)c1cccc(C(=O)NCc2ccc3c(c2)OCO3)n1

IC50 [1]: 7200 nM
SMILES: COc1ccc(CNc2cc(C(=O)O)nc(C(=O)O)c2)cc1

IC50 [1]: > 50000 nM
SMILES: CC(C)NC(=O)c1cccc(C(=O)O)n1

IC50 [1]: > 50000 nM
SMILES: O=C(O)c1cccc(C(=O)NCc2cccs2)n1

IC50 [1]: > 50000 nM
SMILES: COc1ccc(CNC(=O)c2cccc(C(=O)O)n2)cc1

IC50 [1]: > 50000 nM
SMILES: O=C(O)c1cccc(C(=O)NC2CCCC2)n1

IC50 [2]: 380 nM | IC50 [1]: 430 nM
SMILES: COc1ccc(-c2cc(C(=O)O)nc(C(=O)O)c2)cc1

IC50 [1]: > 50000 nM
SMILES: COc1ccc(NC(=O)c2cccc(C(=O)O)n2)cc1

inhibition (Bacteria [10]): > 60% | inhibition [11]: > 60% | inhibition [12]: > 60%
SMILES: O=C(O)c1ccc2cccc(O)c2n1

IC50 [2]: 1070 nM | IC50 [1]: 800 nM
SMILES: COc1cccc(-c2cc(C(=O)O)nc(C(=O)O)c2)c1

IC50 [1]: > 50000 nM
SMILES: O=C(O)c1cccc(C(=O)Nc2ccccc2)n1

IC50 [1]: > 50000 nM
SMILES: O=C(O)c1cccc(C(=O)NCCc2ccccc2)n1

IC50 [1]: 4500 nM
SMILES: COc1ccc(Nc2cc(C(=O)O)nc(C(=O)O)c2)cc1

IC50 [1]: > 50000 nM
SMILES: O=C(O)c1cccc(C(=O)NCCc2cccs2)n1

IC50 [1]: 24000 nM
SMILES: O=C(O)c1cccc(C(=O)NCc2nccs2)n1

IC50 [1]: > 50000 nM
SMILES: O=C(O)c1cccc(C(=O)NCc2ccco2)n1

IC50 [2]: 500 nM | IC50 [1]: 500 nM
SMILES: COc1ccccc1-c1cc(C(=O)O)nc(C(=O)O)c1

IC50 [1]: 22000 nM
SMILES: CC(C)[C@@H](NC(=O)c1cccc(C(=O)O)n1)C(=O)O

IC50 [2]: 930 nM | IC50 [1]: 990 nM
SMILES: CC(=O)Nc1cccc(-c2cc(C(=O)O)nc(C(=O)O)c2)c1

IC50 [1]: 49000 nM
SMILES: O=C(O)CNC(=O)c1cccc(C(=O)O)n1

IC50 [1]: > 50000 nM
SMILES: CC(C)CNC(=O)c1cccc(C(=O)O)n1

IC50 [1]: > 50000 nM
SMILES: O=C(O)c1cccc(C(=O)NCc2ccccc2)n1

Further lines, the molecule ahead of its results:

SMILES: O=C(O)c1cccc(-c2cc(C(=O)O)nc(C(=O)O)c2)c1
IC50 [2]: 200 nM | IC50 [1]: 890 nM

SMILES: O=C(O)c1cc(-c2ccccc2)cc(C(=O)O)n1
IC50 [1]: 990 nM

SMILES: CN(C)c1cc(C(=O)O)nc(C(=O)O)c1
IC50 [1]: 13600 nM

SMILES: CN(C)c1cccc(-c2cc(C(=O)O)nc(C(=O)O)c2)c1
IC50 [2]: 430 nM | IC50 [1]: 820 nM

SMILES: N[C@@H](CN[C@@H](CN[C@@H](CC(=O)O)C(=O)O)C(=O)O)C(=O)O
IC50 [3]: 4000 nM

SMILES: O=C(O)c1cccc(C(=O)N2CCCCC2)n1
IC50 [1]: > 50000 nM

SMILES: O=C(O)c1cc(-c2ccccc2O)cc(C(=O)O)n1
IC50 [2]: 130 nM | IC50 [1]: 520 nM

SMILES: O=C(O)c1cc(-c2ccc(O)cc2)cc(C(=O)O)n1
IC50 [2]: 390 nM | IC50 [1]: 660 nM

SMILES: C[C@H](CS)C(=O)N1CCC[C@H]1C(=O)O
Activity (Bacteria [4]): Active | Activity [5]: inactive | Activity (Bacteria [6]): inactive | Activity (Bacteria [7]): Active | Activity (Bacteria [8]): 10% | Activity (Bacteria [9]): Active

SMILES: O=C(O)c1cc(NCc2ccccc2)cc(C(=O)O)n1
IC50 [1]: 8400 nM

SMILES: O=C(O)c1cc(Cl)cc(C(=O)O)n1
IC50 [1]: 5000 nM

SMILES: O=C(O)c1cc(NCCc2ccccc2)cc(C(=O)O)n1
IC50 [1]: 9100 nM

SMILES: O=C(O)c1cc(NCc2cccs2)cc(C(=O)O)n1
IC50 [1]: 5200 nM

SMILES: NCCNCc1ccc(C(=O)N[C@H]2Cc3cccc(C(=O)O)c3O[B-]2(O)O)cc1
IC50 [3]: 4 nM

SMILES: Oc1c(I)cc(Cl)c2cccnc12
inhibition (Bacteria [10]): > 60% | inhibition [11]: > 60% | inhibition [12]: > 60%

SMILES: O=C(Nc1cccc(-c2cc(C(=O)O)nc(C(=O)O)c2)c1)c1ccccc1
IC50 [2]: 130 nM | IC50 [1]: 860 nM

SMILES: Nc1ccc(-c2cc(C(=O)O)nc(C(=O)O)c2)cc1
IC50 [2]: 540 nM | IC50 [1]: 1030 nM

SMILES: O=C(O)c1cccc(C(=O)NCC2CCCO2)n1 (stereo unspecified)
IC50 [1]: > 50000 nM

SMILES: O=C(O)c1cccc(C(=O)O)n1 [DIPICOLINIC ACID]
inhibition (Bacteria [10]): > 60% | Activity (Bacteria [13]): Active | Activity (Bacteria [4]): Active | Activity [14]: Active | inhibition (Bacteria [15]): inactive | IC50 (Beta-lactamase VIM-2): 1660 nM | Activity (Bacteria [6]): Active | IC50 [2]: 410 nM | Activity (Bacteria [16]): 20% | inhibition [11]: > 60% | inhibition [12]: > 60% | IC50 [1]: 520 nM | Activity (Bacteria [17]): Active

SMILES: O=C(O)c1cccc(C(=O)NC2CCCCC2)n1
IC50 [1]: > 50000 nM

SMILES: O=C(O)c1cc(NCc2ccc3c(c2)OCO3)cc(C(=O)O)n1
IC50 [1]: 5800 nM

SMILES: O=C(O)CN(CCN(CC(=O)O)CC(=O)O)CC(=O)O
Activity (Bacteria [13]): Active | Activity [5]: inactive | Activity (Bacteria [6]): Active | Activity (Bacteria [16]): < 10% | Activity (Bacteria [17]): Active

SMILES: c1ccc(C2=NCCS2)nc1
inhibition (Bacteria [10]): > 60% | inhibition [11]: > 60% | inhibition [12]: > 60%

SMILES: O=C(O)c1cc(Nc2ccccc2)cc(C(=O)O)n1
IC50 [1]: 3400 nM

SMILES: O=C(O)c1cc(NCc2ccco2)cc(C(=O)O)n1
IC50 [1]: 4900 nM

SMILES: O=C(O)c1cc(-c2cccc(O)c2)cc(C(=O)O)n1
IC50 [2]: 430 nM | IC50 [1]: 600 nM

SMILES: Oc1ccc[nH]c1=S
inhibition (Bacteria [10]): > 60% | inhibition [11]: > 60% | inhibition [12]: > 60%

SMILES: O=C(Cc1ccccc1)Nc1cccc(-c2cc(C(=O)O)nc(C(=O)O)c2)c1
IC50 [2]: 590 nM | IC50 [1]: 860 nM

SMILES: CN(C)c1ccc(-c2cc(C(=O)O)nc(C(=O)O)c2)cc1
IC50 [2]: 190 nM | IC50 [1]: 570 nM

SMILES: c1cnc2c(c1)ccc1cccnc12
inhibition (Bacteria [10]): > 60% | inhibition [11]: > 60% | inhibition [12]: > 60%
